Most compounds without a hit are left out; they make up all but 4% or so of the library.
OX1R antag-1: OX1R (human) antagonism; actives 1.8% (n = 330,000); O43613; OX1R-expressing cells, FRET antagonist read-out; inhibition, % at 6.6 µM; in the data active means inhibition mostly above about 38%, no sharp cut-off; inactive means mostly below about 40%;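 further: 0% = agonist challenge alone and 100% = reference antagonist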
Target sequence (O43613 whole entry, looked up): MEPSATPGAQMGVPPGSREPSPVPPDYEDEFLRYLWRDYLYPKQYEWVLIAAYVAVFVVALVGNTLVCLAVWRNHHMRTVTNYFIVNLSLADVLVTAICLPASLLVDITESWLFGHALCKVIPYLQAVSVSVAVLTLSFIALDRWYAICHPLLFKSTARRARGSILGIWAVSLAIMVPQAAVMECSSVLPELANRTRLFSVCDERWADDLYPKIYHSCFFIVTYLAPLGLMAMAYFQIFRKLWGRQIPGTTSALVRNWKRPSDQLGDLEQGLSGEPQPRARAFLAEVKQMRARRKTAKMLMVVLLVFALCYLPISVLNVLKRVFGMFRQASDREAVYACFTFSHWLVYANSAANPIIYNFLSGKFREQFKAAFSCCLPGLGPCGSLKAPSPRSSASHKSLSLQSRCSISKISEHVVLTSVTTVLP
TAAR1 ag: human TAAR1 agonism; activation, % at 3 µM; AID 624467; CHO RD-HGA16 TAAR1, Fluo-8 calcium fluorescence; vehicle wells 0%, saturating PEA agonist 100%; actives 0.99% (n = 360,000);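 active means activation above the mean activation of all test compounds in the run plus 3 SD, cut at about 38% in these data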
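Signal – calcium-sensitive Fluo-8 signal, excitation 470-495, emission 515-575 nm · System – RD-HGA16 (CHO) cells co-expressing Gα16 and hTAAR1 · Incubation – 17-24 h seeding, 75 min 37 °C dye, 30 min RT · Compound dosing – 3 µM single concentration · Repeats – no replicates (n 1)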
OX1R antag-2: antagonists of human orexin 1 receptor; AID 434989; CHO/OX1R cells, Fluo-8 calcium fluorescence, orexin A; O43613; actives 0.43% (n = 330,000); inhibition, % at 5 µM;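 active means inhibition above its plate's threshold, mean inhibition of all tested compounds on the plate plus 3 SD, cut at about 37% in these data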;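 further: 0% = orexin A challenge wells and 100% = SB-334867-A antagonist wells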
CHO parental Ca: counter-screen: ATP calcium response change in parental CHO cells. parental CHO-K1, ATP-induced calcium, Fluo-8 fluorescence. AID 463079. inhibition, % at 5.6 µM. actives 0.63% (n = 330,000);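 active means inhibition above that plate's mean sample inhibition plus 3 SD, cut at about 26% in these data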;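 further: 0% = ATP-challenged DMSO wells and 100% = DMSO wells without ATP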
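Material – parental CHO cells · Reagent – ATP stimulus · Compound – single nominal dose of 5.6 µM per compound · Detection – Fluo-8 fluorescence · Read-out basis – percent inhibition of calcium signal · Controls – ATP-challenged DMSO wells low, unchallenged DMSO wells high · Repeats – no replicates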
TAAR1 antagonist: antagonists of human TAAR1. Q96RJ0. CHO RD-HGA16 TAAR1, Fluo-8 calcium fluorescence, antagonist. inhibition, % at 3 µM. actives 1.5% (n = 360,000);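 active means inhibition above a per-plate cutoff, the mean inhibition of test compounds on that plate plus 3 SD, cut at about 49% in these data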;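 further: 0% = DMSO plus EC80 beta-PEA response and 100% = DMSO alone without agonist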
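Test system – hTAAR1-expressing CHO RD-HGA16 cells, Gα16-coupled · Reagent – β-PEA at EC80 concentration, post-compound challenge · Compound dosing – 3 µM, single point · Timing – 140 s kinetic read after compound, 140 s after agonist · Detection – Fluo-8 intracellular calcium dye fluorescence, real-time kinetic reads · Control set – DMSO and EC80 PEA controls · Repeats – n of 1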
An asterisk follows results filed as active; / = not tested or not shown; ! = not active in a repeat.

SMILES	OX1R antag-1	TAAR1 ag	OX1R antag-2	CHO parental Ca	TAAR1 antagonist
O=C(NCCc1cn2ccccc2n1)c1cc(COc2ccc3ncccc3c2)on1	65*	21	47*	47*	87*
Cc1ccc(OCCOC(=O)c2cc(S(=O)(=O)N3CCCCC3)ccc2N2CCOCC2)cc1	10	0	35	13	50*
CCn1cc(-c2csc(N)n2)c(C)n1	1	1	-8	-5	-26
Cc1cc(C(=O)N2CCN(c3ccccc3Cl)CC2)c(C)o1	14	4	-18	-15	-2
CCC1(C)N([O-])C(C)=C(c2ccccc2)[N+]1=O (stereo not given)	14	1	-13	-6	10
N=c1c(C(=O)NCCN2CCOCC2)cc2c(=O)n3ccccc3nc2n1Cc1ccc(F)cc1	60*	0	-9	-7	-23
Cn1cc(S(=O)(=O)NCCc2ccccc2)c(=O)n(C)c1=O	12	1	-17	-9	-14
CCc1cc2c(nc1CC)CCCN2S(=O)(=O)c1ccc(F)cc1	/	-1	/	/	-10
CC(=O)Nc1ccc(S(=O)(=O)N2CCC(C(=O)NCc3ccncc3)CC2)cc1	6	2	-11	6	-15
Cc1ccc(S(=O)(=O)N2CCCCC2)cc1NS(=O)(=O)c1cccc(C(=O)O)c1	-2	13	5	-4	-13
c1ccc2c(c1)oc1c(Nc3ccc4c(c3)OCCO4)ncnc12	72*	9	-3	-33	14
CC1CCC2(CC1)NC(=O)N(CC(=O)c1ccc(CNC(=O)C(C)(C)C)s1)C2=O (stereo not given)	35*	-3	14	-17	-8
CCOC(=O)c1sc(NC(=O)Nc2ccccc2)cc1C	61*	11	28	22	47
O=C(OCC(=O)N1CCOCC1)c1cc2ccccc2oc1=O	46*	-1	-11	-2	7
N#Cc1c(-c2cccs2)cc(-c2cccnc2)nc1N	46*	9	-13	-20	13
CCc1ccc(OCCNC(=O)c2cc(SC)ccc2Cl)cc1	3	2	-19	-12	5
CCN(CC)S(=O)(=O)c1cccc(C(=O)OCC(=O)NC(C)c2ccccc2)c1 (stereo not given)	22	0	-15	-19	14
CCOc1ccc(/C=N/OCC(=O)NC(c2ccccc2)c2ccccc2)cc1	11	28	2	26	53*
Cc1cc2occ(CC(=O)N(C)CC(=O)Nc3ccccc3Br)c2cc1C	68*	2	5	-16	13
COc1ccc(N2CCN(C(=O)Cn3cncn3)CC2)cc1	-4	1	-5	-3	-22
CN1OC[C@@H]2CN[C@H](c3ccc(-n4ccnc4)cc3)C[C@@H]21	/	3	/	/	-25
COc1ccc(S(=O)(=O)Nc2cccc(S(=O)(=O)N3CCCCC3)c2)cc1	50*	3	-5	-26	-17
Cc1cc(C(=O)N/N=C/c2cc(Br)ccc2OC(=O)c2ccccc2)n[nH]1	18	13	-23	-4	51*
N#C/C(=N\Nc1ccc(Cl)cc1)C(=O)c1ccccc1	60*	1	25	32	4
CCc1nccn1C(=O)c1cnn2c(C(F)F)cc(-c3ccc(C)cc3)nc12	47	-3	-1	-13	-24
SMILES	OX1R antag-1	TAAR1 ag	OX1R antag-2	CHO parental Ca	TAAR1 antagonist
COc1cccc(NC(=O)Nc2cc(C(=O)O)ccc2C)c1	5	4	-13	4	-13
COc1cc(C2c3[nH]c4ccccc4c3C[C@@H]3C(=O)N(Cc4ccco4)CC(=O)N23)cc(OC)c1OC (stereo not given in full)	12	30	-3	-15	53*
COc1cc(NC(=O)C2CCCCC2)c(OC)cc1NC(=O)c1ccccc1	19	0	-33	-11	-2
COC(=O)CCCCC1SCC(NC(=O)c2ccccc2)C1=O (stereo not given)	4	7	-24	-11	-5
O=C(NNC(=O)c1ccc([N+](=O)[O-])cc1C(=O)O)c1ccncc1	0	1	8	4	-5
O=[N+]([O-])c1cc(S(=O)(=O)NCc2ccco2)ccc1NN=Cc1ccccn1	/	1	/	/	3
COC(=O)c1ccc2nc(-c3ccco3)c(Cc3ccccc3OC)n2c1	/	0	/	/	-21
COc1cccc(-c2cc(C(=O)Nc3cc(OC)c(OC)c(OC)c3)no2)c1	41*	5	-3	-12	35
COc1cccc(Nc2nc(C(N)CC(C)C)cs2)n1 (stereo not given)	/	42*	/	/	-13
CC(C)c1ccc2c(c1)CC[C@H]1[C@](C)(CN)CCC[C@]21C	/	38*!	/	/	-2
CCN(CC)CCNC(=O)C(=O)NCC1OCCN1S(=O)(=O)c1ccc(Cl)cc1 (stereo not given)	5	1	2	1	-29
COc1ccc(-c2nn(-c3ccccc3)cc2/C=N/NC(=O)c2ccc(Br)o2)cc1	0	18	-28	-26	61*
CN(C)CCNc1nc2sc3c(c2c(=O)n1CCc1ccccc1)CCCCC3	7	40*	-6	10	36
CN(C)n1cccc1/C=C(\C#N)S(=O)(=O)c1ccc(Cl)cc1	25	-1	63*	65*	-12
CC(C)(C)OC(=O)C[C@@H]1C/C=C\C[C@H](CC(=O)N(CCO)Cc2ccccc2)C(=O)NC[C@@H](c2ccccc2)OC1=O	54*	7	18	-21	12
O=C(CN1CCOCC1)Nc1nc2ccc([N+](=O)[O-])cc2s1	62*	8	-40	-13	2
COc1ccc(NC(=O)c2ccc([N+](=O)[O-])o2)cc1	49*	0	-14	-1	3
CN(c1ccccc1)S(=O)(=O)c1ccc(NC(=O)c2nc(S(C)(=O)=O)ncc2Cl)cc1	37	18	38	32	49*
O=C1c2ccccc2C(=O)C1c1ccc2ccccc2n1	51*	11	-19	-6	3
Nc1c(SCCC(=O)O)ccc2c1C(=O)c1ccccc1C2=O	43*	6	6	12	13
O=C(COC(=O)Cc1cccc(C(F)(F)F)c1)Nc1ccc2[nH]c(=O)[nH]c2c1	14	2	-4	2	12
CC(=O)c1ccc(NC(=O)c2ccc3snnc3c2)cc1	7	3	-1	0	-4
COC(=O)c1sccc1-n1cccc1C(=O)C(=O)N1CCOCC1	11	5	-13	-8	5
CCOC(=O)c1ccc(NC(=S)NCCc2ccccc2)cc1	32	39*	39	60*	4
CSc1oc(-c2ccccc2)nc1S(=O)(=O)c1ccc(C)cc1	16	10	-26	29*	-3
O=C(NCCOC(=O)c1ccc([N+](=O)[O-])cc1)c1cccnc1	69*	6	-9	2	8
Nc1nnc(CC(=O)N/N=C/c2ccc([N+](=O)[O-])cc2)s1	75*	4	3	-3	-13

Bioassay records deposited in PubChem BioAssay by The Scripps Research Institute Molecular Screening Center.
